Reference: ChEMBL document CHEMBL1140454, “Conformationally constrained analogues of 2-arachidonoylglycerol” (Bioorg Med Chem Lett, 2007)
pKi: −log10 of the molar value.

Legend:
[1] = biological target: T1, Fatty-acid amide hydrolase 1 (Rattus norvegicus) (UniProt P97612); test: Activity of partially purified Sprague-Dawley rat FAAH assessed as substrate hydrolysis
T1 sequence (whole entry): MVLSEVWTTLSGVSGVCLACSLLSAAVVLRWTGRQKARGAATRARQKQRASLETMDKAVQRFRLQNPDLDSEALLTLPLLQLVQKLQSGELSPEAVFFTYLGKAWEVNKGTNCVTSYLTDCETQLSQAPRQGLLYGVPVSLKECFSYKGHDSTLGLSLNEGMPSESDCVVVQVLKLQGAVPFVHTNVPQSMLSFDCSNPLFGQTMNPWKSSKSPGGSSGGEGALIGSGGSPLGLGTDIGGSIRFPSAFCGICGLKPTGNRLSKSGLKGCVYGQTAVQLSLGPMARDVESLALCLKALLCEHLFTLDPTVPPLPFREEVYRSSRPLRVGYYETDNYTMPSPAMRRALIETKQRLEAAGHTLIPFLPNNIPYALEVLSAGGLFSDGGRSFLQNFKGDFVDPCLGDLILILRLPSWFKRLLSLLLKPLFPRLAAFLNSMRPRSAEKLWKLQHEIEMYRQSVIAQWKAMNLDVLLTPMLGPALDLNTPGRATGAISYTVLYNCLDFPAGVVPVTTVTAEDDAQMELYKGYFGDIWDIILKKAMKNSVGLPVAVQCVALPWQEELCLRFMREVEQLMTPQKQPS

[2] = biological target: T2, Monoglyceride lipase (Rattus norvegicus) (UniProt Q8R431); test: Activity of partially purified Sprague-Dawley rat MGL assessed as substrate hydrolysis
T2 sequence (whole entry): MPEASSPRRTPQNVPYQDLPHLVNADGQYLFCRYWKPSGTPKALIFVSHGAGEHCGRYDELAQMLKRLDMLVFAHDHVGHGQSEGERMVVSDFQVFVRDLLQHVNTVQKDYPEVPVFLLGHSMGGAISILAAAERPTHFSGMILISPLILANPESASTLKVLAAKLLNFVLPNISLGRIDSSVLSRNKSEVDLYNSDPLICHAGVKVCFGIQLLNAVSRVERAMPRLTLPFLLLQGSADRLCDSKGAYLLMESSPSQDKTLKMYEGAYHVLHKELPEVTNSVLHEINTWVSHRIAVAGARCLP

Cannabinoid receptor 2 = Cannabinoid receptor 2 (Mus musculus, UniProt P47936); test: Displacement of [3H]CP-55940 from mouse spleen CB2 receptor; format: tissue-based
In short: (§1)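 Competition-equilibrium binding against [3H]CP55940, using rat brain membranes for CB1 and mouse spleen membranes for CB2. Some CB1 runs used membranes pretreated with PMSF. IC50 came from nonlinear regression and Ki was calculated from IC50. Points were run in duplicate, with values from single experiments.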

Cannabinoid receptor 1 = Cannabinoid receptor 1 (Rattus norvegicus, UniProt P20272); test: Displacement of [3H]CP-55940 from rat brain CB1 receptor
In short: as §1

Sequence of Cannabinoid receptor 2 (P47936 whole entry): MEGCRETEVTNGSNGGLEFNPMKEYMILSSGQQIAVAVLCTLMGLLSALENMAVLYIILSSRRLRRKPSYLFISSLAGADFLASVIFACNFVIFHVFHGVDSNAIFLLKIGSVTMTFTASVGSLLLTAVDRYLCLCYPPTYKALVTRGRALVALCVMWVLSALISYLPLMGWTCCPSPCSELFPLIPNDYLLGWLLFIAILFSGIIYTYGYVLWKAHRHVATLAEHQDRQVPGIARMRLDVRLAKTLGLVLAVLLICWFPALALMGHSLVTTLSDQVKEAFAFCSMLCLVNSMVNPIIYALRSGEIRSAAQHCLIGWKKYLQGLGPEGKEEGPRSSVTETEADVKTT
Sequence of Cannabinoid receptor 1 (P20272 whole entry): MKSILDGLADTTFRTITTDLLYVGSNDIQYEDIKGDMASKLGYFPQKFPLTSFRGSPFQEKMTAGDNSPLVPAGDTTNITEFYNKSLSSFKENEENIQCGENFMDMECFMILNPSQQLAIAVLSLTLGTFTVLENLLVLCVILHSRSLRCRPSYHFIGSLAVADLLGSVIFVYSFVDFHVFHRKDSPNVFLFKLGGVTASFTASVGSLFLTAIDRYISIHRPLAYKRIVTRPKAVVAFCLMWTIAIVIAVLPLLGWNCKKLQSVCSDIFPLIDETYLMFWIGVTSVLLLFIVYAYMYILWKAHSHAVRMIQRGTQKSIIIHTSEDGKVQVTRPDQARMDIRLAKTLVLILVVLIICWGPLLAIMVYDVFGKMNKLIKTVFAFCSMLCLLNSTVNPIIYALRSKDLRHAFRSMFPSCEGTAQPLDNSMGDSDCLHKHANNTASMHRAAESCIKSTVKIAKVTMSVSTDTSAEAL

Row | Compound | hydrolysis [1] | hydrolysis [2] | pKi (Cannabinoid receptor 2) | pKi (Cannabinoid receptor 1)
1 | CCCCC/C=C\C/C=C\C/C=C\C/C=C\CCCC(=O)OC1C(O)CCCC1O (single isomer, unassigned; (+)) [listing 1 of 2 here] | 88% | 10% | – | –
2 | CCCCC/C=C\C/C=C\C/C=C\C/C=C\CCCC(=O)O[C@H]1[C@H](O)CCC[C@@H]1O | 78% | 19% | – | –
3 | CCCCC/C=C\C/C=C\C/C=C\C/C=C\CCCC(=O)OC1C(O)CCCC1O (single isomer, unassigned; (-)) [listing 1 of 2 here] | 88% | 13% | – | –
4 | CCCCC/C=C\C/C=C\C/C=C\C/C=C\CCCC(=O)OC1C(O)CCCC1O (racemic) | 100% | 1% | – | –
5 | CCCCC/C=C\C/C=C\C/C=C\C/C=C\CCCC(=O)OC1C(O)CCCC1O (single isomer, unassigned; (+)) [listing 2 of 2 here] | – | – | 6.43 | 6.44
6 | CCCCC/C=C\C/C=C\C/C=C\C/C=C\CCCC(=O)OC1C(=O)CCCC1O (racemic; form 1) [listing 1 of 2 here] | 91% | 48% | – | –
7 | CCCCC/C=C\C/C=C\C/C=C\C/C=C\CCCC(=O)OC(CO)CO | 100% | 74% | – | –
8 | CCCCC/C=C\C/C=C\C/C=C\C/C=C\CCCC(=O)OC1C(=O)CCCC1O (racemic; form 1) [listing 2 of 2 here] | – | – | 6.39 | –
9 | CCCCC/C=C\C/C=C\C/C=C\C/C=C\CCCC(=O)OC1C(O)CCCC1O (single isomer, unassigned; (-)) [listing 2 of 2 here] | – | – | 5.92 | 6.11
10 | CCCCC/C=C\C/C=C\C/C=C\C/C=C\CCCC(=O)O[C@@H]1[C@H](O)CCC[C@@H]1O | 2% | 2% | – | –
11 | CCCCC/C=C\C/C=C\C/C=C\C/C=C\CCCC(=O)OC1C(=O)CCCC1O (racemic; form 2) | 100% | 8% | – | –
